Values after ≈ are worked out from the molar mass of the structure shown.
Legend:
[1] = tested on: Staphylococcus epidermidis; test: Antibacterial activity against Staphylococcus epidermidis ATCC 12228; format: functional
Outline: (§1)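 In vitro antibacterial test on Staphylococcus strains, including MRSE clinical isolates. Read-outs were growth inhibition zone (mm) and MIC (µg/ml). Ciprofloxacin was the reference antibiotic.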

[2] = tested on: Staphylococcus epidermidis; test: Antibacterial activity against methicillin-resistant Staphylococcus epidermidis 459/11; format: functional; outline: as §1
[3] = tested on: Staphylococcus epidermidis; test: Antibacterial activity against methicillin-resistant Staphylococcus epidermidis 467/11; format: functional; outline: as §1
Staphylococcus aureus [4] = test: Antibacterial activity against Staphylococcus aureus ATCC 6538; format: functional
[5] = tested on: Staphylococcus epidermidis; test: Antibacterial activity against methicillin-resistant Staphylococcus epidermidis 469/11; format: functional; outline: as §1
Staphylococcus aureus [6] = test: Antibacterial activity against Staphylococcus aureus ATCC 29213; format: functional
[7] = tested on: Staphylococcus epidermidis; test: Antibacterial activity against Staphylococcus epidermidis ATCC 35984; format: functional; outline: as §1
[8] = tested on: Staphylococcus epidermidis; test: Antibacterial activity against methicillin-resistant Staphylococcus epidermidis 461/11; format: functional; outline: as §1
[9] = tested on: Staphylococcus epidermidis; test: Antibacterial activity against methicillin-resistant Staphylococcus epidermidis 488/11; format: functional; outline: as §1
[10] = tested on: Staphylococcus epidermidis; test: Antibacterial activity against methicillin-resistant Staphylococcus epidermidis 468/11; format: functional; outline: as §1
[11] = tested on: Staphylococcus epidermidis; test: Antibacterial activity against methicillin-resistant Staphylococcus epidermidis 466/11; format: functional; outline: as §1
Staphylococcus aureus [12] = test: Antibacterial activity against Staphylococcus aureus NCTC 4163; format: functional
[13] = tested on: Staphylococcus epidermidis; test: Antibacterial activity against methicillin-resistant Staphylococcus epidermidis 489/11; format: functional; outline: as §1
[14] = tested on: Staphylococcus epidermidis; test: Antibacterial activity against methicillin-resistant Staphylococcus epidermidis 470/11; format: functional; outline: as §1
[15] = tested on: Staphylococcus epidermidis; test: Antibacterial activity against methicillin-resistant Staphylococcus epidermidis 460/11; format: functional; outline: as §1
BALB/3T3 = test: Antiproliferative activity mouse BALB/3T3 cells; format: cell-based
Outline: (§2)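 IC50 is the concentration giving 50% growth inhibition, reported as mean with SD. HL-60/vinc and LoVo/DX are drug-resistant (MDR) sublines of HL-60 and LoVo. BALB/3T3 is a normal murine embryonic fibroblast line.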

[16] = Selectivity index, ratio of IC50 for mouse BALB/3T3 cells to IC50 for human LoVo/DX cells; format: functional
Outline: (§3)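 Selectivity index is the IC50 in normal murine embryonic fibroblasts (BALB/3T3) divided by the IC50 in the respective cancer line (HL-60, HL-60/vinc, LoVo or LoVo/DX). Each IC50 is the concentration giving 50% growth inhibition. SI >1.0 is taken as favourable.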

[17] = Selectivity index, ratio of IC50 for mouse BALB/3T3 cells to IC50 for human HL60/Vinc cells; format: functional; outline: as §3
LoVo [18] = test: Resistance index, ratio of IC50 for human LoVo/DX cells to IC50 for human LoVo cells; format: functional
Outline: (§4)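 Index of resistance is the IC50 in the resistant subline (HL-60/vinc or LoVo/DX) divided by the IC50 in its parental line (HL-60 or LoVo). Each IC50 is the concentration giving 50% growth inhibition. Bands are 0–2 sensitive, 2–10 moderate, above 10 strongly resistant.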

Staphylococcus aureus [19] = test: Antibacterial activity against Staphylococcus aureus ATCC 25923; format: functional
[20] = Antiproliferative activity against human HL60/Vinc cells; format: functional, cell-based; outline: as §2
HL-60 [21] = test: Resistance index, ratio of IC50 for human HL60/Vinc cells to IC50 for human HL60 cells; format: functional; outline: as §4
[22] = Antiproliferative activity against human LoVo/DX cells; format: functional, cell-based; outline: as §2
HL-60 [23] = test: Antiproliferative activity against human HL60 cells; format: functional, cell-based; outline: as §2
LoVo [24] = test: Antiproliferative activity against human LoVo cells; format: functional, cell-based; outline: as §2
LoVo [25] = test: Selectivity index, ratio of IC50 for mouse BALB/3T3 cells to IC50 for human LoVo cells; format: functional; outline: as §3
HL-60 [26] = test: Selectivity index, ratio of IC50 for mouse BALB/3T3 cells to IC50 for human HL60 cells; format: functional; outline: as §3

| SMILES | IC50 (BALB/3T3) [µM] | Ratio IC50 [16] | Ratio IC50 [17] | Ratio IC50 (LoVo [18]) | IC50 [20] [µM] | Ratio IC50 (HL-60 [21]) | IC50 [22] [µM] | IC50 (HL-60 [23]) [µM] | IC50 (LoVo [24]) [µM] | Ratio IC50 (LoVo [25]) | Ratio IC50 (HL-60 [26]) | other results |
| --- | --- | --- | --- | --- | --- | --- | --- | --- | --- | --- | --- | --- |
| O=C(O)c1cn(C2CC2)c2cc(N3CCNCC3)c(F)cc2c1=O [CIPROFLOXACIN] |  |  |  |  |  |  |  |  |  |  |  | MIC [1]: 0.25 µg/mL (≈ 0.754 µM); MIC [2]: 16 µg/mL (≈ 48.3 µM); MIC [3]: 16 µg/mL (≈ 48.3 µM); MIC (Staphylococcus aureus [4]): 0.25 µg/mL (≈ 0.754 µM); MIC [5]: 8 µg/mL (≈ 24.1 µM); MIC (Staphylococcus aureus [6]): 0.5 µg/mL (≈ 1.51 µM); MIC [7]: 0.125 µg/mL (≈ 0.377 µM); MIC [8]: 0.25 µg/mL (≈ 0.754 µM); MIC [9]: 16 µg/mL (≈ 48.3 µM); MIC [10]: 16 µg/mL (≈ 48.3 µM); MIC [11]: 2 µg/mL (≈ 6.04 µM); MIC (Staphylococcus aureus [12]): 0.25 µg/mL (≈ 0.754 µM); MIC [13]: 0.25 µg/mL (≈ 0.754 µM); MIC [14]: 0.125 µg/mL (≈ 0.377 µM); MIC [15]: 0.125 µg/mL (≈ 0.377 µM) |
| CC[C@@H](C(=O)[C@@H](C)[C@@H](O)[C@H](C)[C@@H]1O[C@@H]([C@@H](CC)C(=O)NCCOCCO)CC[C@@H]1C)[C@H]1O[C@]2(C=C[C@@H](O)[C@]3(CC[C@@](C)([C@H]4CC[C@](O)(CC)[C@H](C)O4)O3)O2)[C@H](C)C[C@@H]1C | 39.4 | 2.76 | 1.28 | 0.39 | 30.9 | 1.74 | 14.3 | 17.8 | 36.7 | 1.08 | 2.22 | MIC [1]: 64 µg/mL (≈ 76.4 µM); MIC [2]: 32 µg/mL (≈ 38.2 µM); MIC [3]: 32 µg/mL (≈ 38.2 µM); MIC (Staphylococcus aureus [4]): 32 µg/mL (≈ 38.2 µM); MIC [5]: 64 µg/mL (≈ 76.4 µM); MIC (Staphylococcus aureus [6]): 64 µg/mL (≈ 76.4 µM); MIC [7]: 64 µg/mL (≈ 76.4 µM); MIC [8]: 64 µg/mL (≈ 76.4 µM); MIC [9]: 64 µg/mL (≈ 76.4 µM); MIC [10]: 64 µg/mL (≈ 76.4 µM); MIC (Staphylococcus aureus [19]): 32 µg/mL (≈ 38.2 µM); MIC [11]: 64 µg/mL (≈ 76.4 µM); MIC (Staphylococcus aureus [12]): 32 µg/mL (≈ 38.2 µM); MIC [13]: 64 µg/mL (≈ 76.4 µM); MIC [14]: 64 µg/mL (≈ 76.4 µM); MIC [15]: 64 µg/mL (≈ 76.4 µM) |
| CC[C@@H](C(=O)[C@@H](C)[C@@H](O)[C@H](C)[C@@H]1O[C@@H]([C@@H](CC)C(=O)NCCc2ccc(O)c(O)c2)CC[C@@H]1C)[C@H]1O[C@]2(C=C[C@@H](O)[C@]3(CC[C@@](C)([C@H]4CC[C@](O)(CC)[C@H](C)O4)O3)O2)[C@H](C)C[C@@H]1C | 5.7 | 1.34 | 0.83 | 1.1 | 6.9 | 2.48 | 4.3 | 2.8 | 3.9 | 1.47 | 2.05 |  |
| COc1cccc2c1C(=O)c1c(O)c3c(c(O)c1C2=O)C[C@@](O)(C(=O)CO)C[C@@H]3O[C@H]1C[C@H](N)[C@H](O)[C@H](C)O1 [DOXORUBICIN] | 0.5 | 0.07 | 0.27 | 37.94 | 1.8 | 44.5 | 6.5 | 0.04 | 0.17 | 2.82 | 12 |  |
| CC[C@@H](C(=O)[C@@H](C)[C@@H](O)[C@H](C)[C@@H]1O[C@@H]([C@@H](CC)C(=O)Nc2ccc(NC(=O)[C@H](CC)[C@H]3CC[C@H](C)[C@H]([C@@H](C)[C@H](O)[C@H](C)C(=O)[C@H](CC)[C@H]4O[C@]5(C=C[C@@H](O)[C@]6(CC[C@@](C)([C@H]7CC[C@](O)(CC)[C@H](C)O7)O6)O5)[C@H](C)C[C@@H]4C)O3)cc2)CC[C@@H]1C)[C@H]1O[C@]2(C=C[C@@H](O)[C@]3(CC[C@@](C)([C@H]4CC[C@](O)(CC)[C@H](C)O4)O3)O2)[C@H](C)C[C@@H]1C | 20.2 | 7.2 | 1.26 | 0.35 | 16.1 | 7.99 | 2.8 | 2 | 8.1 | 2.49 | 10.07 |  |
| C#CCNC(=O)[C@H](CC)[C@H]1CC[C@H](C)[C@H]([C@@H](C)[C@H](O)[C@H](C)C(=O)[C@H](CC)[C@H]2O[C@]3(C=C[C@@H](O)[C@]4(CC[C@@](C)([C@H]5CC[C@](O)(CC)[C@H](C)O5)O4)O3)[C@H](C)C[C@@H]2C)O1 | 37.1 | 9.6 | 3.29 | 0.56 | 11.3 | 1.97 | 3.9 | 5.7 | 6.9 | 5.4 | 6.47 |  |
| CC[C@@H](C(=O)[C@@H](C)[C@@H](O)[C@H](C)[C@@H]1O[C@@H]([C@@H](CC)C(=O)NCCCCNC(=O)[C@H](CC)[C@H]2CC[C@H](C)[C@H]([C@@H](C)[C@H](O)[C@H](C)C(=O)[C@H](CC)[C@H]3O[C@]4(C=C[C@@H](O)[C@]5(CC[C@@](C)([C@H]6CC[C@](O)(CC)[C@H](C)O6)O5)O4)[C@H](C)C[C@@H]3C)O2)CC[C@@H]1C)[C@H]1O[C@]2(C=C[C@@H](O)[C@]3(CC[C@@](C)([C@H]4CC[C@](O)(CC)[C@H](C)O4)O3)O2)[C@H](C)C[C@@H]1C | 19.8 | 5.13 | 1.47 | 0.36 | 13.5 | 4.95 | 3.9 | 2.7 | 10.7 | 1.85 | 7.28 |  |
| CC[C@@H](C(=O)[C@@H](C)[C@@H](O)[C@H](C)[C@@H]1O[C@@H]([C@@H](CC)C(=O)NCCc2ccc(F)cc2)CC[C@@H]1C)[C@H]1O[C@]2(C=C[C@@H](O)[C@]3(CC[C@@](C)([C@H]4CC[C@](O)(CC)[C@H](C)O4)O3)O2)[C@H](C)C[C@@H]1C | 45.8 | 19.57 | 6.8 | 0.57 | 6.7 | 2.98 | 2.3 | 2.3 | 4.1 | 11.2 | 20.27 |  |
| CC[C@@H](C(=O)[C@@H](C)[C@@H](O)[C@H](C)[C@@H]1O[C@@H]([C@@H](CC)C(=O)NCCS)CC[C@@H]1C)[C@H]1O[C@]2(C=C[C@@H](O)[C@]3(CC[C@@](C)([C@H]4CC[C@](O)(CC)[C@H](C)O4)O3)O2)[C@H](C)C[C@@H]1C | 17.1 | 0.6 | 0.5 | 1.07 | 34 | 10.99 | 28.5 | 3.1 | 26.5 | 0.65 | 5.53 | MIC [1]: 32 µg/mL (≈ 39.5 µM); MIC [2]: 32 µg/mL (≈ 39.5 µM); MIC [3]: 32 µg/mL (≈ 39.5 µM); MIC (Staphylococcus aureus [4]): 16 µg/mL (≈ 19.7 µM); MIC [5]: 64 µg/mL (≈ 79 µM); MIC (Staphylococcus aureus [6]): 32 µg/mL (≈ 39.5 µM); MIC [7]: 32 µg/mL (≈ 39.5 µM); MIC [8]: 32 µg/mL (≈ 39.5 µM); MIC [9]: 32 µg/mL (≈ 39.5 µM); MIC [10]: 64 µg/mL (≈ 79 µM); MIC (Staphylococcus aureus [19]): 16 µg/mL (≈ 19.7 µM); MIC [11]: 32 µg/mL (≈ 39.5 µM); MIC (Staphylococcus aureus [12]): 16 µg/mL (≈ 19.7 µM); MIC [13]: 32 µg/mL (≈ 39.5 µM); MIC [14]: 64 µg/mL (≈ 79 µM); MIC [15]: 32 µg/mL (≈ 39.5 µM) |
| CC[C@@H](C(=O)[C@@H](C)[C@@H](O)[C@H](C)[C@@H]1O[C@@H]([C@@H](CC)C(=O)NCC2COCCOCCOCCOCCO2)CC[C@@H]1C)[C@H]1O[C@]2(C=C[C@@H](O)[C@]3(CC[C@@](C)([C@H]4CC[C@](O)(CC)[C@H](C)O4)O3)O2)[C@H](C)C[C@@H]1C (some centres not stated) | 31.3 | 3.69 | 1.16 | 0.35 | 27 | 1.16 | 8.5 | 23.2 | 24.1 | 1.3 | 1.35 |  |
| CC[C@@H](C(=O)[C@@H](C)[C@@H](O)[C@H](C)[C@@H]1O[C@@H]([C@@H](CC)C(=O)NCCc2c[nH]cn2)CC[C@@H]1C)[C@H]1O[C@]2(C=C[C@@H](O)[C@]3(CC[C@@](C)([C@H]4CC[C@](O)(CC)[C@H](C)O4)O3)O2)[C@H](C)C[C@@H]1C | 34.5 | 0.99 | 1.04 | 1.07 | 33.1 | 7.46 | 34.8 | 4.4 | 32.5 | 1.06 | 7.79 |  |
